From paper PMC2266610 (The Journal of General Physiology, 2005)
Entries after “also recorded” stand apart in the source; their conditions may differ.

Biological target: T1, homomeric (CNGA1) rod CNG channel (Bos taurus, UniProt Q00194)
T1 sequence (Q00194 1-690): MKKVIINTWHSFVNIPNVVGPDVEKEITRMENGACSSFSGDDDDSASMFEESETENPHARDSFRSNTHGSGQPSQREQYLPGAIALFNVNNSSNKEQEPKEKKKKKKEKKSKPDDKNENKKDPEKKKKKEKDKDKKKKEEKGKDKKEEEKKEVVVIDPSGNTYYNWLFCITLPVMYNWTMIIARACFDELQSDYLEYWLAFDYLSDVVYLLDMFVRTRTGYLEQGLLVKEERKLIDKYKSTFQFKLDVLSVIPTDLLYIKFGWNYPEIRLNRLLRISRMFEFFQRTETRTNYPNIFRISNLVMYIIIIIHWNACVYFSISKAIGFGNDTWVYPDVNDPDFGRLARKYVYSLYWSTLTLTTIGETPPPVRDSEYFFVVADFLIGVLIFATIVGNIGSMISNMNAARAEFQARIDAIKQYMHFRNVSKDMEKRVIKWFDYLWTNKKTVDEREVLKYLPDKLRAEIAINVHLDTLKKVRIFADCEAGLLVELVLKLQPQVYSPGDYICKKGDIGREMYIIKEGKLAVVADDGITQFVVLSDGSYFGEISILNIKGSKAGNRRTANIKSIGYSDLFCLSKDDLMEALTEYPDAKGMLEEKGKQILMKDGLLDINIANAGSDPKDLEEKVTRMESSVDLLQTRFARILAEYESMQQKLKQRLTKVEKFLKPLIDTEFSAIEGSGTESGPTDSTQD
Type: biochemical, bovine
Conditions: saturating (2 mM) cGMP; for Inhibitory potency: result in words
Summary of the method: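 CNGA1 cRNA was injected into Xenopus oocytes (16°C, 3–12 d). Inside-out patches at room temperature were held in low-divalent Na solution (pH 7.2), with 2 mM cGMP intracellular and niflumic acid extracellular. Retinoid from ethanol stocks was mixed into the bath under dim light after phosphatase-driven affinity shifts finished. Current at +100 mV was taken at ~1 h steady state, leak-subtracted, normalized to pre-drug current, and Hill-fitted.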

## CC1=C(/C=C/C(C)=C/C=C/C(C)=C/C(=O)O)C(C)(C)CCC1 [RA, all-trans-retinoic acid]
400 nM, after 1 h, representative patch
  Inhibition of current at 400 nM retinoid: did not inhibit; also recorded: no inhibition
  Inhibitory potency: No inhibition

## CC(=O)/C=C/C1=C(C)CCCC1(C)C [β-ionone]
10 μM, after 1 h
  Inhibition of current at 10 μM retinoid: unable to inhibit; also recorded: no change in current
  Inhibitory potency: No inhibition
